Results published in ChEMBL document CHEMBL4689842, “EUbOPEN Chemogenomics Library wave 1” (2021).

Tested on: HEK-293T
Experiment: Multiplex assay against HEK293T;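 on Population Tubulin-Different-Phenotype (%): share of the cells with healthy nuclei that show this phenotype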
Assay type: toxicity, cell-based
Conditions: human
How it was run: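 Four dyes were applied at seeding to live cells: Hoechst33342, BioTracker Green Microtubule Cytoskeleton Dye, MitoTracker Red and Annexin V Alexa Fluor 680. Imaging after compound addition used a CQ1 microscope at 37°C and 5% CO2. CellPathfinder machine-learning gating then sorted cells into Hoechst high-intensity objects or normal cells, normal cells into healthy, pyknosed or fragmented nuclei, and pyknosed cells into mitotic or apoptotic, with tubulin, mitochondrial-mass and membrane-permeability phenotypes given as per cents of healthy-nucleus cells.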

[1] = 12 h, 1 µM, compound concentration 1 uM, replicate 1
[2] = 12 h, 1 µM, compound concentration 1 uM, replicate 2
[3] = 12 h, 10 µM, compound concentration 10 uM, replicate 1
[4] = 12 h, 10 µM, compound concentration 10 uM, replicate 2
[5] = 24 h, 1 µM, compound concentration 1 uM, replicate 1
[6] = 24 h, 1 µM, compound concentration 1 uM, replicate 2
[7] = 24 h, 10 µM, compound concentration 10 uM, replicate 1
[8] = 24 h, 10 µM, compound concentration 10 uM, replicate 2
[9] = 48 h, 1 µM, compound concentration 1 uM, replicate 1
[10] = 48 h, 1 µM, compound concentration 1 uM, replicate 2
[11] = 48 h, 10 µM, compound concentration 10 uM, replicate 1
[12] = 48 h, 10 µM, compound concentration 10 uM, replicate 2

Compound: O=C1NC(=O)C(c2cnc3ccccn23)=C1c1cn2c3c(cc(F)cc13)CN(C(=O)N1CCCCC1)CC2 [LY-2090314]
- Population Apoptotic (%) [1]: 46%
- Population Fragmented Nuclei (%) [1]: 8%
- Population Healthy Nuclei (%) [1]: 18%
- Population Hoechst High Intensity Objects (%) [1]: 16%
- Population Membrane Permeable-Phenotype (%) [1]: 10%
- Population Mitochondria Different-Phenotype (%) [1]: 93%
- Population Mitotic Cells (%) [1]: 53%
- Population Normal (%) [1]: 83%
- Population Pyknosed Nuclei (%) [1]: 73%
- Population Tubulin-Different-Phenotype (%) [1]: 89%
- Total Cell Count [1]: 191
- Population Apoptotic (%) [2]: 26%
- Population Fragmented Nuclei (%) [2]: 6%
- Population Healthy Nuclei (%) [2]: 31%
- Population Hoechst High Intensity Objects (%) [2]: 7%
- Population Membrane Permeable-Phenotype (%) [2]: 16%
- Population Mitochondria Different-Phenotype (%) [2]: 51%
- Population Mitotic Cells (%) [2]: 73%
- Population Normal (%) [2]: 92%
- Population Pyknosed Nuclei (%) [2]: 62%
- Population Tubulin-Different-Phenotype (%) [2]: 61%
- Total Cell Count [2]: 210
- Population Apoptotic (%) [3]: 76%
- Population Fragmented Nuclei (%) [3]: 8%
- Population Healthy Nuclei (%) [3]: 18%
- Population Hoechst High Intensity Objects (%) [3]: 17%
- Population Membrane Permeable-Phenotype (%) [3]: 0%
- Population Mitochondria Different-Phenotype (%) [3]: 100%
- Population Mitotic Cells (%) [3]: 23%
- Population Normal (%) [3]: 82%
- Population Pyknosed Nuclei (%) [3]: 73%
- Population Tubulin-Different-Phenotype (%) [3]: 96%
- Total Cell Count [3]: 186
- Population Apoptotic (%) [4]: 58%
- Population Fragmented Nuclei (%) [4]: 6%
- Population Healthy Nuclei (%) [4]: 5%
- Population Hoechst High Intensity Objects (%) [4]: 8%
- Population Membrane Permeable-Phenotype (%) [4]: 14%
- Population Mitochondria Different-Phenotype (%) [4]: 85%
- Population Mitotic Cells (%) [4]: 41%
- Population Normal (%) [4]: 91%
- Population Pyknosed Nuclei (%) [4]: 87%
- Population Tubulin-Different-Phenotype (%) [4]: 85%
- Total Cell Count [4]: 135
- Population Apoptotic (%) [5]: 53%
- Population Fragmented Nuclei (%) [5]: 13%
- Population Healthy Nuclei (%) [5]: 26%
- Population Hoechst High Intensity Objects (%) [5]: 17%
- Population Membrane Permeable-Phenotype (%) [5]: 6%
- Population Mitochondria Different-Phenotype (%) [5]: 93%
- Population Mitotic Cells (%) [5]: 46%
- Population Normal (%) [5]: 82%
- Population Pyknosed Nuclei (%) [5]: 59%
- Population Tubulin-Different-Phenotype (%) [5]: 79%
- Total Cell Count [5]: 198
- Population Apoptotic (%) [6]: 29%
- Population Fragmented Nuclei (%) [6]: 5%
- Population Healthy Nuclei (%) [6]: 44%
- Population Hoechst High Intensity Objects (%) [6]: 6%
- Population Membrane Permeable-Phenotype (%) [6]: 8%
- Population Mitochondria Different-Phenotype (%) [6]: 42%
- Population Mitotic Cells (%) [6]: 70%
- Population Normal (%) [6]: 93%
- Population Pyknosed Nuclei (%) [6]: 50%
- Population Tubulin-Different-Phenotype (%) [6]: 66%
- Total Cell Count [6]: 256
- Population Apoptotic (%) [7]: 86%
- Population Healthy Nuclei (%) [7]: 38%
- Population Hoechst High Intensity Objects (%) [7]: 14%
- Population Membrane Permeable-Phenotype (%) [7]: 1%
- Population Mitotic Cells (%) [7]: 13%
- Population Normal (%) [7]: 85%
- Population Pyknosed Nuclei (%) [7]: 52%
- Total Cell Count [7]: 187
- Population Apoptotic (%) [8]: 77%
- Population Fragmented Nuclei (%) [8]: 8%
- Population Healthy Nuclei (%) [8]: 30%
- Population Hoechst High Intensity Objects (%) [8]: 8%
- Population Membrane Permeable-Phenotype (%) [8]: 2%
- Population Mitochondria Different-Phenotype (%) [8]: 100%
- Population Mitotic Cells (%) [8]: 22%
- Population Normal (%) [8]: 91%
- Population Pyknosed Nuclei (%) [8]: 61%
- Population Tubulin-Different-Phenotype (%) [8]: 95%
- Total Cell Count [8]: 148
- Population Apoptotic (%) [9]: 52%
- Population Fragmented Nuclei (%) [9]: 15%
- Population Healthy Nuclei (%) [9]: 39%
- Population Hoechst High Intensity Objects (%) [9]: 14%
- Population Membrane Permeable-Phenotype (%) [9]: 1%
- Population Mitochondria Different-Phenotype (%) [9]: 67%
- Population Mitotic Cells (%) [9]: 47%
- Population Normal (%) [9]: 85%
- Population Pyknosed Nuclei (%) [9]: 44%
- Population Tubulin-Different-Phenotype (%) [9]: 73%
- Total Cell Count [9]: 230
- Population Apoptotic (%) [10]: 29%
- Population Fragmented Nuclei (%) [10]: 3%
- Population Healthy Nuclei (%) [10]: 68%
- Population Hoechst High Intensity Objects (%) [10]: 8%
- Population Membrane Permeable-Phenotype (%) [10]: 12%
- Population Mitochondria Different-Phenotype (%) [10]: 24%
- Population Mitotic Cells (%) [10]: 70%
- Population Normal (%) [10]: 91%
- Population Pyknosed Nuclei (%) [10]: 27%
- Population Tubulin-Different-Phenotype (%) [10]: 57%
- Total Cell Count [10]: 309
- Population Apoptotic (%) [11]: 80%
- Population Fragmented Nuclei (%) [11]: 11%
- Population Hoechst High Intensity Objects (%) [11]: 12%
- Population Membrane Permeable-Phenotype (%) [11]: 0%
- Population Mitochondria Different-Phenotype (%) [11]: 99%
- Population Mitotic Cells (%) [11]: 19%
- Population Normal (%) [11]: 87%
- Population Pyknosed Nuclei (%) [11]: 23%
- Total Cell Count [11]: 200
- Population Apoptotic (%) [12]: 78%
- Population Fragmented Nuclei (%) [12]: 7%
- Population Healthy Nuclei (%) [12]: 65%
- Population Hoechst High Intensity Objects (%) [12]: 5%
- Population Membrane Permeable-Phenotype (%) [12]: 5%
- Population Mitochondria Different-Phenotype (%) [12]: 95%
- Population Mitotic Cells (%) [12]: 21%
- Population Normal (%) [12]: 94%
- Population Pyknosed Nuclei (%) [12]: 27%
- Population Tubulin-Different-Phenotype (%) [12]: 97%
- Total Cell Count [12]: 159
